INS-1E ATP HTS: preserves ATP levels in cytokine-treated INS-1E cells | INS-1E cytokine-induced death, ATP luminescence, 48 h; normalised: neutral wells 0, positive control 100 | AID 488910 | 20,000 compounds, 0.1% hits | protection from cytokine-induced ATP loss, % at 10 µM;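 active = mean replicate protection from cytokine-induced ATP loss at least 50% and at least 75% of replicates each reaching 50%; inconclusive = meets only one of the two criteria, mean or replicate share; inactive = fails both the mean and replicate share criteria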
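Material: INS-1E rat cells; Quantity: 8000 cells/well; Buffer or medium: phenol-red-free RPMI with 5% fetal bovine serum; Probe or stimulus: cytokine cocktail of IFN-γ, TNF-α and IL-1β; Compound dosing: single test concentration per compound, delivered by pin transfer; Incubation: 48 h co-treatment, 10 min post-lysis read; Signal: CellTiter-Glo luminescence.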
T cruzi intra: intracellular Trypanosoma cruzi inhibition | intracellular Trypanosoma cruzi in host cells, plate reader | AID 651903 | activity score (inhibition), % at 5.01 µM | 22,000 compounds, 4.9% hits; in the data active = activity score above about 55%; inconclusive = no clear call, values can overlap the other calls;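 note: parasites and compound incubated about four days before reading; 0% = median of neutral control wells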
A1 apoptosis 2: blocks A1, raising caspase activity. MEF A1-2A-BIM cells, caspase-Glo luminescence, 3 h; percent of clofoctol response, DMSO zero. caspase activation, % (no concentration beside the values). 24,000 tested, under 10 active; in the data active = caspase activation above about 5.9%; inconclusive = no clear call, values can overlap the other calls; inactive = below about 2.2%
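Material: A1-2A-BIM-expressing MEF cells. Buffer or medium: RPMI-1640 plus 10% FBS. Incubation: cells settled overnight, compound exposure 3 h at 37 °C, 5% CO2. Signal: Caspase-Glo 3/7 luminescence, 1 h at room temperature.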
Numbers without * were called inactive. The entries come from a sample that favours hits as a whole.

What do the screens show for `C[C@H](CO)N1C[C@H](C)[C@@H](CN(C)Cc2ccc(Oc3ccccc3)cc2)Oc2c(NC(=O)c3nc4ccccc4s3)cccc2C1=O`?
INS-1E ATP HTS: -26; T cruzi intra: 66*

What do the screens show for `C[C@@H]1CN([C@H](C)CO)C(=O)Cc2cc(NS(=O)(=O)c3ccc(Cl)cc3)ccc2O[C@@H]1CN(C)S(=O)(=O)c1ccccc1`?
INS-1E ATP HTS: 0; T cruzi intra: 59*; A1 apoptosis 2: -1

Results for C[C@H](CO)N1C[C@H](C)[C@@H](CN(C)Cc2ccc(C(F)(F)F)cc2)OCCCC[C@H](C)Oc2ccc(NS(=O)(=O)c3ccc(F)cc3)cc2C1=O ?
A1 apoptosis 2: 2

What do the screens show for `C[C@@H]1CN([C@@H](C)CO)C(=O)c2cccc(NC(=O)c3nc4ccccc4s3)c2O[C@H]1CN(C)CC1CCCCC1`?
INS-1E ATP HTS: -61; T cruzi intra: 44; A1 apoptosis 2: -1

Results for C[C@@H]1CN([C@@H](C)CO)C(=O)c2cc(NC(=O)Nc3ccc(C(F)(F)F)cc3)ccc2O[C@H]1CN(C)Cc1ccc(-c2ccccc2)cc1 ?
INS-1E ATP HTS: -45; T cruzi intra: 2; A1 apoptosis 2: 0

Results for C[C@@H]1CN([C@H](C)CO)C(=O)c2cccc(NC(=O)c3nc4ccccc4s3)c2O[C@H]1CN(C)Cc1ccc(Cl)c(Cl)c1 ?
INS-1E ATP HTS: -60; T cruzi intra: 51

How did C[C@@H]1CCCCO[C@H](CN(C)S(=O)(=O)c2ccc(F)cc2)[C@@H](C)CN([C@H](C)CO)C(=O)c2cc(NC(=O)Nc3ccc(F)cc3)ccc2O1 do in these assays?
INS-1E ATP HTS: -7; T cruzi intra: 14; A1 apoptosis 2: 0

How did C[C@H](CO)N1C[C@H](C)[C@H](CN(C)C(=O)Nc2ccc3c(c2)OCO3)Oc2ncc(C#CC(C)(C)O)cc2C1=O do in these assays?
INS-1E ATP HTS: -11; T cruzi intra: -12

How did COc1ccc(NC(=O)Nc2ccc3c(c2)CC(=O)N([C@H](C)CO)C[C@@H](C)[C@@H](CN(C)Cc2ccc(C(=O)Nc4ccccc4N)cc2)O3)cc1 do in these assays?
INS-1E ATP HTS: -8; T cruzi intra: 66*; A1 apoptosis 2: 1

What do the screens show for `Cc1noc(C)c1S(=O)(=O)Nc1ccc2c(c1)CC(=O)N([C@@H](C)CO)C[C@H](C)[C@H](CN(C)Cc1ccc(C(=O)Nc3ccccc3N)cc1)O2`?
A1 apoptosis 2: 0

What do the screens show for `O=C(N/N=C/c1ccc(O)cc1)c1ccccc1O`?
INS-1E ATP HTS: -30; T cruzi intra: -24; A1 apoptosis 2: -6

What do the screens show for `COc1ccc(NC(=O)Nc2ccc3c(c2)CC(=O)N([C@H](C)CO)C[C@H](C)[C@H](CN(C)Cc2ccc(Cl)c(Cl)c2)O3)cc1`?
INS-1E ATP HTS: -18; T cruzi intra: 2; A1 apoptosis 2: 2

Results for O=C(NO)c1cccc(C(=O)N/N=C/c2ccc(I)cc2)c1 ?
INS-1E ATP HTS: -14; T cruzi intra: -7

How did C[C@@H]1CCCCO[C@H](CN(C)Cc2ccc(C(F)(F)F)cc2)[C@@H](C)CN([C@H](C)CO)C(=O)c2cc(NC(=O)Nc3ccc(C(F)(F)F)cc3)ccc2O1 do in these assays?
INS-1E ATP HTS: -38; T cruzi intra: 71*; A1 apoptosis 2: 1

Results for C[C@@H]1CN([C@@H](C)CO)C(=O)Cc2cc(NC(=O)Nc3ccccc3)ccc2O[C@@H]1CN(C)Cc1ccc(C(F)(F)F)cc1 ?
INS-1E ATP HTS: -4; T cruzi intra: inconclusive; A1 apoptosis 2: 1

How did C[C@H](CO)N1C[C@H](C)[C@H](CN(C)Cc2ccncc2)Oc2ncc(-c3ccc(F)cc3)cc2C1=O do in these assays?
T cruzi intra: 7; A1 apoptosis 2: 0

How did O=C(CCCCC(=O)N/N=C/c1cccc(O)c1)NO do in these assays?
INS-1E ATP HTS: -1; T cruzi intra: -22

Results for COc1ccc(CN(C)C[C@H]2Oc3c(NC(=O)c4ccncc4)cccc3C(=O)N([C@@H](C)CO)C[C@@H]2C)cc1 ?
INS-1E ATP HTS: -2; T cruzi intra: 83*; A1 apoptosis 2: -2

What do the screens show for `C[C@@H]1CN([C@H](C)CO)C(=O)Cc2cc(NC(=O)Nc3ccc4c(c3)OCO4)ccc2O[C@@H]1CN(C)Cc1ccc(Oc2ccccc2)cc1`?
INS-1E ATP HTS: -37; T cruzi intra: 73*

Results for COc1ccc(CN(C)C[C@H]2Oc3c(NC(=O)NC4CCCCC4)cccc3C(=O)N([C@@H](C)CO)C[C@H]2C)cc1 ?
INS-1E ATP HTS: -11; T cruzi intra: 10; A1 apoptosis 2: 1

Results for O=C(CCCCCCC(=O)Nc1ccccc1O)N/N=C/c1ccccn1 ?
INS-1E ATP HTS: 6; T cruzi intra: -2; A1 apoptosis 2: 0

What do the screens show for `COc1ccc(CN(C)C[C@@H]2Oc3c(NC(=O)Nc4ccc(C(F)(F)F)cc4)cccc3C(=O)N([C@H](C)CO)C[C@@H]2C)cc1`?
INS-1E ATP HTS: -36; T cruzi intra: 81*; A1 apoptosis 2: -2

How did O=C(CCCCCCC(=O)Nc1ccccc1O)N/N=C/c1ccccc1O do in these assays?
INS-1E ATP HTS: 8; T cruzi intra: 24; A1 apoptosis 2: 0

How did C=CCC/C=N/NC(=O)CCCCCCC(=O)O do in these assays?
INS-1E ATP HTS: 0; T cruzi intra: -7; A1 apoptosis 2: 0

How did O=C(CCCCC(=O)N/N=C/c1ccc(Br)o1)NO do in these assays?
A1 apoptosis 2: -1

Results for COC(=O)CCCCCCC(=O)N/N=C/c1ccc(N(C)CCO)cc1 ?
INS-1E ATP HTS: 1; T cruzi intra: 22; A1 apoptosis 2: 0

How did Cc1cc(C(=O)Nc2cccc3c2O[C@H](CN(C)Cc2ccc(C(=O)Nc4ccccc4N)cc2)[C@H](C)CN([C@H](C)CO)C3=O)n(C)n1 do in these assays?
INS-1E ATP HTS: 0; T cruzi intra: 63*; A1 apoptosis 2: -1

What do the screens show for `C[C@H](CO)N1C[C@H](C)[C@@H](CN(C)Cc2ccc(C(F)(F)F)cc2)Oc2ccc(NS(=O)(=O)c3cccs3)cc2C1=O`?
INS-1E ATP HTS: -12; T cruzi intra: 60*; A1 apoptosis 2: -1

What do the screens show for `C[C@@H]1CN([C@H](C)CO)C(=O)Cc2cc(NS(=O)(=O)c3ccc(Cl)cc3)ccc2O[C@H]1CN(C)Cc1ccc(C(F)(F)F)cc1`?
INS-1E ATP HTS: -12; T cruzi intra: 64*; A1 apoptosis 2: 0

How did Cc1noc(C)c1S(=O)(=O)Nc1ccc2c(c1)CC(=O)N([C@@H](C)CO)C[C@@H](C)[C@@H](CN(C)Cc1ccc(Oc3ccccc3)cc1)O2 do in these assays?
INS-1E ATP HTS: -15; T cruzi intra: 60*; A1 apoptosis 2: 1

How did COc1ccc(CN(C)C[C@H]2Oc3ccc(NS(=O)(=O)c4ccc(C)cc4)cc3CC(=O)N([C@@H](C)CO)C[C@@H]2C)cc1 do in these assays?
INS-1E ATP HTS: 1; T cruzi intra: 56*; A1 apoptosis 2: 1

How did O=C(C1=C[C@H](c2ccc3c(c2)Cc2ccccc2-3)C[C@H](OCc2ccc(CO)cc2)O1)N1CCCCC1 do in these assays?
A1 apoptosis 2: 1

What do the screens show for `C=CCNC(=O)[C@H]1[C@@H]2C(=O)O[C@@H](c3ccccc3)[C@@H](c3ccccc3)N2[C@@H](c2ccc(OCCO)cc2)[C@]12C(=O)N(C(=O)OCCOC)c1ccc(C#CCC(C(=O)OC)C(=O)OC)cc12`?
A1 apoptosis 2: 1

How did C[C@@H]1CN([C@H](C)CO)C(=O)Cc2cc(NC(=O)Nc3ccc4c(c3)OCO4)ccc2O[C@H]1CN(C)Cc1ccccc1 do in these assays?
INS-1E ATP HTS: -8; T cruzi intra: -15; A1 apoptosis 2: -1

How did C[C@@H]1CN([C@H](C)CO)C(=O)c2cccc(NC(=O)c3ccncc3)c2O[C@H]1CN(C)Cc1ccc(C(=O)O)cc1 do in these assays?
INS-1E ATP HTS: 1; T cruzi intra: -10; A1 apoptosis 2: -1
